The values below come from ChEMBL document CHEMBL1144721, “Bioactive triterpene saponins from the roots of Phytolacca americana” (J Nat Prod, 2008).

In one series the test system is HepG2. Description: Cytotoxicity against human HepG2 cells. The class given is functional, cell-based. In a few lines:
(§1)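 IC50 values are the mean of duplicate determinations.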

The test system of the next series is WI-38. Description: Cytotoxicity against human WI38 cells. The class given is functional, cell-based. In a few lines:
as §1

In series [1] the target is T1, ATP-dependent translocase ABCB1 (Homo sapiens, UniProt P08183). Description: Inhibition of P-glycoprotein-mediated multidrug resistance in human 2780AD cells assessed as calcein accumulation at 2.5 ug/mL relative to control. The class given is cell-based. The settings on record: a2780 adr. More on the design: scale not given: the % may be the effect or the level left. The method in brief:
(§2)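 Multidrug-resistant human ovarian cancer 2780AD cells exposed to compound at 0.25, 2.5 or 25 μg/mL. Intracellular calcein accumulation measured and expressed as the amount relative to an untreated control (% of control).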

Series [2] addresses T1, ATP-dependent translocase ABCB1. Nature of the series: Inhibition of P-glycoprotein-mediated multidrug resistance in human 2780AD cells assessed as calcein accumulation at 0.25 ug/mL relative to control. The class given is cell-based. The arrangement: scale not given: the % may be the effect or the level left. The settings on record: a2780 adr. The method in brief:
as §2

The next series relates to WI-38 VA13. Nature of the series: Cytotoxicity against human VA13 cells. In kind it is functional, cell-based. In a few lines:
as §1

The subject of series [3] is A549. Description: Antiinflammatory activity against human A549 cells assessed as inhibition of IL-1-alpha-induced ICAM1 expression after 6 hrs.
The target of series [4] is T1, ATP-dependent translocase ABCB1. Description: Inhibition of P-glycoprotein-mediated multidrug resistance in human 2780AD cells assessed as calcein accumulation at 25 ug/mL relative to control. The settings on record: a2780 adr. The class given is cell-based. More on the design: scale not given: the % may be the effect or the level left. The method in brief:
as §2

For series [5], the system named is A549. Nature of the series: Cell viability of human A549 cells after 24 hrs by MTT assay. The class given is functional. The method in brief:
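A549 cells incubated with serial dilutions of compound for 24 h. Viability (%) measured by MTT assay and used to derive IC50. Triplicate cultures.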
(Tetrazolium assays rely on reduction of a dye to a coloured formazan, in cell work by metabolically active cells.)

SMILES strings stand for the structures.

T1 sequence (P08183 whole entry): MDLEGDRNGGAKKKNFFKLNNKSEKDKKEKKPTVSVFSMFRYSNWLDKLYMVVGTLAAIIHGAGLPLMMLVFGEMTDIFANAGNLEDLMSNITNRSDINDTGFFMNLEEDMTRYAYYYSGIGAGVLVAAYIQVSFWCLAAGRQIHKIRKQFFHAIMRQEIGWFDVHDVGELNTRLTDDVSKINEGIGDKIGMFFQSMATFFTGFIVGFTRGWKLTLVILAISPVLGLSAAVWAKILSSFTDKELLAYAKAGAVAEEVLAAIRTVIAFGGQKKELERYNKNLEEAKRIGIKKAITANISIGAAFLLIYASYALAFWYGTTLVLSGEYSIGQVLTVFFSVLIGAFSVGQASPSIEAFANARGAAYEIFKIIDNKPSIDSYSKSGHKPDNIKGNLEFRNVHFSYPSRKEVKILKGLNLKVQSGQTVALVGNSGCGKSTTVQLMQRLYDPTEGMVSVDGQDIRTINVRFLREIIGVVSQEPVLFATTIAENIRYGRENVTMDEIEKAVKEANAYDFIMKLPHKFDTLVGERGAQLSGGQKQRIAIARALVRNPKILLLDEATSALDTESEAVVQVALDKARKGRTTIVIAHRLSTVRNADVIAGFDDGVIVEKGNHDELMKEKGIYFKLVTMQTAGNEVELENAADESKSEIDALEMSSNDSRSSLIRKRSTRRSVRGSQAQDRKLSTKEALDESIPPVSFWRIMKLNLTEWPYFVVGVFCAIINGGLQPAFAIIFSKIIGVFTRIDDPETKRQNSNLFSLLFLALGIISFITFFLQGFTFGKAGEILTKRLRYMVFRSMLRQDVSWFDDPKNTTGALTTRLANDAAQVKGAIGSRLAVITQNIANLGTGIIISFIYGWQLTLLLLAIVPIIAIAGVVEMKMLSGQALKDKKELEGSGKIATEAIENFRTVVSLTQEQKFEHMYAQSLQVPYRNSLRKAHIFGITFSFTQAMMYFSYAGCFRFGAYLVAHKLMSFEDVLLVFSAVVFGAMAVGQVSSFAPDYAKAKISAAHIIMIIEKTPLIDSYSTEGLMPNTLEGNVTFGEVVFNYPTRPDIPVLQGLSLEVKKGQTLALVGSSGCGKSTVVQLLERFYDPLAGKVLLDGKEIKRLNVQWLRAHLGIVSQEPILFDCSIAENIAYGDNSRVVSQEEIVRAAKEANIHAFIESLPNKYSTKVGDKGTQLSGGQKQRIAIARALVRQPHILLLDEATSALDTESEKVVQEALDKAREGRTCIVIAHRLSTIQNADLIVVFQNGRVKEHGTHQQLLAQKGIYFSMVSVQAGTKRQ

Regarding `COC(=O)[C@@]1(C)CC[C@]2(C(=O)O[C@@H]3O[C@H](CO)[C@@H](O)[C@H](O)[C@H]3O)CC[C@]3(C)C(=C[C@@H](OC)[C@@H]4[C@@]5(C)C[C@H](O)[C@H](O[C@@H]6OC[C@@H](O[C@@H]7O[C@H](CO)[C@@H](O)[C@H](O)[C@H]7O)[C@H](O)[C@H]6O)[C@@](C)(CO)[C@@H]5CC[C@]43C)[C@@H]2C1`, the IC50 with HepG2, in the series with WI-38 and in the series on WI-38 VA13 was greater than 98.2 µM each time. The Activity was 100% in series [1]; 105% in series [2]; greater than 98.2 µM in the series on A549 [3]; 108% in series [4]; greater than 98.2 µM with A549 [5].

For the compound `COC(=O)[C@@]1(C)CC[C@]2(C(=O)O[C@@H]3O[C@H](CO)[C@@H](O)[C@H](O)[C@H]3O)CC[C@]3(C)C(=CC[C@@H]4[C@@]5(C)CC[C@H](O[C@@H]6OC[C@@H](OC7O[C@H](CO)[C@@H](O)[C@H](O)[C@H]7O)[C@H](O)[C@H]6O)[C@@](C)(CO)[C@@H]5CC[C@]43C)[C@@H]2C1` (stereo partly specified), the IC50 in the series with HepG2, in the series on WI-38 and in the series on WI-38 VA13 was greater than 103 µM throughout. Besides, the Activity in series [1] was 101%; in series [2], 124%; in the series on A549 [3], greater than 103 µM; in series [4] it was 126%; in the series with A549 [5] it was greater than 103 µM.

In the case of `COC(=O)[C@@]1(C)CC[C@]2(C(=O)O[C@@H]3O[C@H](CO)[C@@H](O)[C@H](O)[C@H]3O)CC[C@]3(C)C(=CC[C@@H]4[C@@]5(C)CC[C@H](O[C@@H]6OC[C@@H](O[C@@H]7O[C@H](CO)[C@@H](O)[C@H](O)[C@H]7O)[C@H](O)[C@H]6O[C@@H]6O[C@H](CO)[C@@H](O)[C@H](O)[C@H]6O)[C@@](C)(CO)[C@@H]5CC[C@]43C)[C@@H]2C1`, the IC50 with HepG2, in the series with WI-38 and with WI-38 VA13 was greater than 88.2 µM throughout. Also, the Activity is 106% in series [1]; 126% in series [2]; greater than 88.2 µM in the series with A549 [3]; 123% in series [4]; greater than 88.2 µM in the series with A549 [5].

In the case of `COC(=O)[C@@]1(C)CC[C@]2(C(=O)O[C@@H]3O[C@H](CO)[C@@H](O)[C@H](O)[C@H]3O)CC[C@]3(C)C(=CC[C@@H]4[C@@]5(C)CC(=O)[C@H](O[C@@H]6OC[C@@H](O[C@@H]7O[C@H](CO)[C@@H](O)[C@H](O)[C@H]7O)[C@H](O)[C@H]6O)[C@@](C)(CO)[C@@H]5CC[C@]43C)[C@@H]2C1`, the IC50 with HepG2, in the series on WI-38 and in the series on WI-38 VA13 was greater than 101 µM throughout. Also, the Activity in series [1] is 115%; in series [2], 98%; with A549 [3] it was greater than 101 µM; in series [4], 120%; in the series with A549 [5], greater than 101 µM.

On to `COC(=O)[C@@]1(C)CC[C@]2(C(=O)O)CC[C@]3(C)C(=CC[C@@H]4[C@@]5(C)C[C@H](O)[C@H](O[C@@H]6OC[C@@H](O)[C@H](O)[C@H]6O)[C@@](C)(CO)[C@@H]5CC[C@]43C)[C@@H]2C1` [PHYTOLACCOSIDE B], for which the figures for the IC50 in the series on HepG2, with WI-38 and in the series on WI-38 VA13 were 74.7 µM, 36.2 µM and 68.9 µM, respectively. Besides, the Activity in series [1] is 117%; in series [2], 128%; with A549 [3], 253 µM; in series [4], 123%; with A549 [5], 265 µM.

Consider `COC(=O)[C@@]1(C)CC[C@]2(C(=O)O)CC[C@]3(C)C(=CC[C@@H]4[C@@]5(C)C[C@H](O)[C@H](O[C@@H]6OC[C@@H](OC7O[C@H](CO)[C@@H](O)[C@H](O)[C@H]7O)[C@H](O)[C@H]6O)[C@@](C)(CO)[C@@H]5CC[C@]43C)[C@@H]2C1` (stereo partly specified), for which the half-inhibitory concentration (IC50) (usually the midpoint of a concentration-inhibition curve) in the series on HepG2 came to 102 µM; with WI-38, 7.1 µM; in the series with WI-38 VA13, 117 µM. Further, the Activity in series [1] is 104%; in series [2] it was 111%; in the series with A549 [3], greater than 383 µM; in series [4], 119%; in the series on A549 [5], 661 µM.

Regarding `COC(=O)[C@@]1(C)CC[C@]2(C(=O)O[C@@H]3O[C@H](CO)[C@@H](O)[C@H](O)[C@H]3O)CC[C@]3(C)C(=CC[C@@H]4[C@@]5(C)CC[C@H](O[C@@H]6OC[C@@H](O)[C@H](O[C@@H]7OC[C@@H](O)[C@H](O)[C@H]7O[C@@H]7O[C@H](CO)[C@@H](O)[C@H](O)[C@H]7O[C@@H]7O[C@@H](C)[C@H](O)[C@@H](O)[C@H]7O)[C@H]6O)[C@@](C)(CO)[C@@H]5CC[C@]43C)[C@@H]2C1`, the IC50 in the series with HepG2, in the series on WI-38 and in the series on WI-38 VA13 was greater than 89 µM throughout. Moreover, the Activity is 68% in series [1]; 93% in series [2]; greater than 89 µM in the series with A549 [3]; 94% in series [4]; greater than 89 µM in the series with A549 [5].

Consider `COC(=O)[C@@]1(C)CC[C@]2(C(=O)O)CC[C@]3(C)C(=C[C@@H](OC)[C@@H]4[C@@]5(C)C[C@H](O)[C@H](O[C@@H]6OC[C@@H](O[C@@H]7O[C@H](CO)[C@@H](O)[C@H](O)[C@H]7O)[C@H](O)[C@H]6O)[C@@](C)(CO)[C@@H]5CC[C@]43C)[C@@H]2C1`, for which the IC50 in the series on HepG2, with WI-38 and in the series with WI-38 VA13 was greater than 118 µM throughout. The Activity in series [1] is 123%; in series [2], 118%; in the series with A549 [3], greater than 118 µM; in series [4] it was 135%; in the series with A549 [5] it was greater than 118 µM.

Regarding `COC(=O)[C@@]1(C)CC[C@]2(C(=O)O[C@@H]3O[C@H](CO)[C@@H](O)[C@H](O)[C@H]3O)CC[C@]3(C)C(=C[C@@H](O)[C@@H]4[C@@]5(C)C[C@H](O)[C@H](O[C@@H]6OC[C@@H](O[C@@H]7O[C@H](CO)[C@@H](O)[C@H](O)[C@H]7O)[C@H](O)[C@H]6O)[C@@](C)(CO)[C@@H]5CC[C@]43C)[C@@H]2C1`, the IC50 with HepG2 is greater than 100 µM; with WI-38 it was greater than 100 µM; in the series on WI-38 VA13 it was 94 µM. Besides, the Activity in series [1] is 119%; in series [2], 121%; in the series with A549 [3], greater than 100 µM; in series [4], 124%; in the series on A549 [5], greater than 100 µM.

On to `COC(=O)[C@@]1(C)CC[C@]2(C(=O)O[C@@H]3O[C@H](CO)[C@@H](O)[C@H](O)[C@H]3O)CC[C@]3(C)C(=CC[C@@H]4[C@@]5(C)C[C@H](O)[C@H](O[C@@H]6OC[C@@H](OC7O[C@H](CO)[C@@H](O)[C@H](O)[C@H]7O)[C@H](O)[C@H]6O)[C@@](C)(CO)[C@@H]5CC[C@]43C)[C@@H]2C1` (stereo partly specified), for which the IC50 in the series on HepG2, with WI-38 and in the series with WI-38 VA13 was greater than 101 µM throughout. In addition, the Activity in series [1] was 129%; in series [2], 124%; with A549 [3], greater than 320 µM; in series [4] it was 123%; in the series with A549 [5], greater than 1012 µM.

Turning to `COC(=O)[C@@]1(C)CC[C@]2(C(=O)O[C@@H]3O[C@H](CO)[C@@H](O)[C@H](O)[C@H]3O)CC[C@]3(C)C(=CC(=O)[C@@H]4[C@@]5(C)C[C@H](O)[C@H](O[C@@H]6OC[C@@H](OC7O[C@H](CO)[C@@H](O)[C@H](O)[C@H]7O)[C@H](O)[C@H]6O)[C@@](C)(CO)[C@@H]5CC[C@]43C)[C@@H]2C1` (stereo partly specified), the results for the IC50 with HepG2, with WI-38 and with WI-38 VA13 were 97.4 µM, greater than 98.8 µM and greater than 98.8 µM, respectively. Further, the Activity in series [1] was 135%; in series [2], 119%; with A549 [3], greater than 98.8 µM; in series [4], 155%; in the series with A549 [5], greater than 98.8 µM.

`COC(=O)[C@@]1(C)CC[C@]2(C(=O)O[C@@H]3O[C@H](CO)[C@@H](O)[C@H](O)[C@H]3O)CC[C@]3(C)C(=CC[C@@H]4[C@@]5(C)C[C@H](O)[C@H](O[C@@H]6OC[C@@H](O)[C@H](O)[C@H]6O)[C@@](C)(CO)[C@@H]5CC[C@]43C)[C@@H]2C1`: the IC50 is greater than 121 µM in the series on HepG2, greater than 121 µM with WI-38 and 95.2 µM in the series on WI-38 VA13. In addition, the Activity was 132% in series [1]; 141% in series [2]; greater than 121 µM in the series with A549 [3]; 143% in series [4]; greater than 121 µM with A549 [5].
